INS promoter act: TRM-6 insulin promoter activation. TRM-6 cells, insulin promoter eGFP reporter, imaging; plate-scaled: unstimulated 0, stimulated control 100. activation, % at 2 µM. 130,000 compounds, 0.81% hits. AID 1296;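 active means activation at 2 µM above a set limit, confirmed on inspection of the cell images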;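 further: share of cells whose green reporter signal exceeds an intensity cutoff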
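System – human fetal islet-derived TRM-6 cells with tamoxifen-inducible insulin promoter–eGFP reporter · Amount – 1,000 cells per well · Schedule – overnight tamoxifen, then two-day compound incubation at 37 °C · Detection – high-content imaging of fixed cells with Hoechst nuclear stain · Read-out – percent cells above green-intensity threshold, converted to percent activation versus plate controls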
Numbers without * were called inactive; [ ] = dose if it differs, or a comment. The sample as a whole holds a higher share of hits than the screen did.

SMILES	INS promoter act
CCNC(=O)CC1C(=O)N(c2ccc(F)cc2)C(=O)N1Cc1ccccn1 (stereo not drawn)	9.1
Cc1cc(NC(=O)CSc2nc3c([nH]c4ccccc43)c(=O)n2-c2cccc(C(F)(F)F)c2)no1	-5.3
COc1ccc(C2C3=C(CC(C)(C)CC3=O)OC(N)=C2[N+](=O)[O-])cc1 (stereo not drawn)	7.4
N#CCCN(Cc1cccnc1)C(=S)Nc1ccc(OC(F)F)cc1	109.1
CCCCOc1cccc(C2C(C(=O)c3cccs3)=C(O)C(=O)N2Cc2cccnc2)c1 (stereo not drawn)	-8.3
COc1ccc(-c2nc(C)sc2CC(=O)O)cc1	0.0
CCc1ccc(S(=O)(=O)NCc2csc(-c3cccnc3)n2)s1	857.1*
CCn1c(Cc2ccccc2)nnc1SCC(=O)Nc1ccc2c(c1)OCCO2	6.5
CCOc1cc(CNCCO)cc(Br)c1OCc1ccc(Cl)cc1Cl	8.3
COc1cccc(/C(O)=C2/C(=O)C(=O)N(CCN3CCOCC3)C2c2cccs2)c1 (stereo not drawn)	8.3
CCOc1ccccc1N1CCN(CC(=O)N(CC(C)C)c2c(N)n(CC(C)C)c(=O)[nH]c2=O)CC1	9.5
O=C(N1CCOCC1)C1(c2ccccc2)CCCCC1	0.0
CCOc1cc(S(=O)(=O)N2CCOCC2)ccc1F	-81.2
O=C(CCCN1C(=O)c2cccc3cccc(c23)C1=O)N1CCc2ccccc2C1	-5.7
CSc1nnc(C)c(=O)n1COC(=O)COc1ccc(Cl)cc1Cl	8.3
Cc1ncsc1CCOC(=O)C1C2CC3CC(C2)CC1C3 (stereo not drawn)	1.6
CC(NS(=O)(=O)c1ccc(CCC(=O)NCc2cccnc2)cc1)c1ccccc1 (stereo not drawn)	133.3
COc1ccc(CCNC(=O)c2cc(S(=O)(=O)N3CCC4(CC3)OCCO4)ccc2F)cc1OC	0.0
O=C(O)C1C2C=CC(C2)C1C(=O)Nc1cccc(F)c1 (stereo not drawn)	-5.4
N#C/C=C(/N)N1CCN(c2ccc(Cl)c(Cl)c2)CC1	-3.1
O=C(O)c1cc(S(=O)(=O)NCC2CCCO2)ccc1Cl (stereo not drawn)	-9.4
c1ccc(Oc2cc(-n3cccn3)ncn2)cc1	9.4
CC(C)(C)C(=O)Nc1cc(C(F)(F)F)ccc1N1CCOCC1	-14.3
CCOC(=O)NC(NC(=O)OCC)C(=O)c1ccccc1	0.0
CN(CC(=O)Nc1ccncc1)S(=O)(=O)c1ccc(Cl)cc1	-3.1
SMILES	INS promoter act
CCOC(=O)c1c(C)oc2ccc(NS(=O)(=O)c3ccc4c5c(cccc35)C(=O)N4)cc12	506.3*
NC(=O)N/N=C/c1cc(Br)ccc1OC(=O)c1ccccc1	9.8
Cc1cc(C(F)(F)F)nc(SCC(=O)Nc2ccccc2)n1	375.7
Cc1cc(C)c2nc(N3CCC(C(=O)NCCCN4CCCCC4)CC3)sc2c1	513.3*
Cc1c(C(=O)/C=C/c2cccs2)oc2ccc(F)cc12	3.3
CCOc1cc(S(=O)(=O)Nc2ccc(Cl)cn2)ccc1Cl	-2.3
COC(=O)Cn1ncc2c3ccccc3n(C)c2c1=O	7.1
O=C(NCc1ccc(Cl)cc1)C(=O)NCC(c1cccnc1)N1CCN(c2ccc(F)cc2)CC1 (stereo not drawn)	164.7*
CCN1CCCC1CNCc1cccc(OC)c1OCc1ccc(F)cc1 (stereo not drawn)	166.7
CCOc1nc(-c2ccc(OC)cc2)ccc1-c1noc(-c2cccnc2)n1	-36.4
CCOC(=O)c1ccccc1NC(=O)Cn1cnc2c(oc3ccccc32)c1=O	0.0
CCOc1ccc(OCCN2C(=O)NC(Cc3c[nH]c4ccccc34)C2=O)cc1 (stereo not drawn)	533.3*
CCOC(=O)COc1cc(=O)n(CC)c2ccccc12	-4.2
C=CCN1C(=O)/C(=C\C=C2\N(C)c3ccccc3C2(C)C)SC1=S	614.3*[fluoresces]
C/C=C(\C)CN1CCN(c2ccc(C)cc2)CC1	-8.7
CCOc1ccc(N(C(=O)Cn2nnc3ccccc32)C(C(=O)NC(C)(C)CC)c2cccn2C)cc1 (stereo not drawn)	462.5*
O=C(Nc1ccccc1)O/N=C/c1ccccc1Cl	87.1*
COc1cc(/C(C)=N/NC(=O)C(O)(c2ccccc2)c2ccccc2)ccc1O	8.3
COC(=O)c1sccc1NC(=O)CN(C)NS(=O)(=O)c1ccc(F)cc1	3.6
NC(=O)c1noc(C(=O)N(CC(=O)NC2CCCC2)Cc2ccc3c(c2)OCO3)c1N	456.3*
CCC(CC)N=C1NS(=O)(=O)c2cc([N+](=O)[O-])ccc21	-5.9
CC(C)(C)C(=O)NCCCc1ccccc1	-2.9
CCC(C)c1ccc(O)c(NC(=O)c2cncc(Br)c2)c1 (stereo not drawn)	327.8
CCN(CC(=O)NC(=O)NC1CCCCC1)Cc1nc2ccccc2c(=O)[nH]1	3.1
Cc1ccc(C)c(-n2nnnc2SCC(=O)NCCC2=CCCCC2)c1	708.3*
SMILES	INS promoter act
O=C(Nc1ccc(Cl)cn1)c1ccc(COCC(F)(F)C(F)F)o1	0.0
O=C(CCNC(=O)c1ccco1)Nc1ccc(N2CCOCC2)cc1	-6.7
CCOc1ccc(CC(=O)Nc2ccc(NC(=O)c3ccco3)cc2)cc1OCC	100.0*
Cc1cccc(N(CC(=O)NCCC2=CCCCC2)S(C)(=O)=O)c1C	-3.3
O=C(NC1CCCCC1)C(c1ccc(F)cc1)N(Cc1ccc2c(c1)OCO2)C(=O)c1cnsn1 (stereo not drawn)	225.7
CCc1ccc(/C=C/C(=O)c2cc(Br)ccc(=O)c2O)cc1	2.9
O=C(CN1C(=O)NC2(CCCCCC2)C1=O)Nc1ccc2c(c1)CCC2	-2.7
C=CCOc1c(Cl)cc(CNCCC)cc1Cl	246.2
COc1ccccc1N1CCN(c2cc(N3CCCC3)nc(C)n2)CC1	0.0
C=CCSc1ncc(C#N)c(N)n1	7.9
CCOC(=O)C1=C(CSc2nc(C)cc(C)c2C#N)OC(N)=C(C#N)C1c1ccccc1 (stereo not drawn)	2.7
CSc1ccccc1-c1nnc(-c2ccccc2)o1	9.4
CC1Cc2ccccc2N1CC(=O)NC(c1ccccc1)c1ccccc1 (stereo not drawn)	6.7
CC(Oc1ccc(Cl)cc1Cl)C(=O)NC1CCSC1=O (stereo not drawn)	9.1
Cc1c(Cl)cccc1NC(=S)/C(=C(\[O-])c1ccc(Cl)s1)[n+]1ccccc1	6.9
COc1ccc(/C=C2\CC/C(=C\c3ccc(OC)c(OC)c3)C2=O)cc1OC	-8.3
CSc1ccc(/C=C/C(=O)c2ccc(NC(=O)Cc3ccccc3)cc2)cc1	3.3
Cc1ccc(C)c(NC(=O)Cn2nc([N+](=O)[O-])c(Br)c2C)c1	0.0
O=C1C(Cl)=C(Nc2ccc(F)cc2)C(=O)N1CCc1ccccc1	171.0
COc1cc(NC(=O)CS(=O)(=O)c2ccccc2)cc(OC)c1OC	381.3
CCOC(=O)c1c(NC(=O)C2c3ccccc3Oc3ccccc32)sc(C(C)=O)c1C	-9.7
CCCc1[nH]n(-c2nc3ccccc3s2)c(=O)c1C=NCC(C)C	-9.4
O=C(NCCCn1ccnc1)C(=O)NCC1OCCCN1S(=O)(=O)c1ccc(Cl)cc1 (stereo not drawn)	-7.1
CCOC(=O)c1cc2ccccc2n1CCN(CC)CC	77.8*
Fc1ccc(C(c2nnnn2Cc2ccco2)N2CCN(C3CCCCC3)CC2)cc1 (stereo not drawn)	89.2*
CN(C)S(=O)(=O)c1cccc(NC(=S)N(CCC#N)Cc2cccnc2)c1	453.3*
Cn1c(Cn2c(=O)sc3ccccc32)nnc1SCc1ccccc1	0.0
Nc1ccc(C(=O)c2ccccc2C(=O)O)cc1Cl	5.3

From PubChem BioAssay
